Results collected from several papers.
TMPRSS13: TMPRSS13 (Homo sapiens, UniProt Q9BYE2)
CHRM2: Muscarinic acetylcholine receptor M2 (CHRM2, Homo sapiens, UniProt P08172)
PNLIP: Pancreatic triacylglycerol lipase (PNLIP, Sus scrofa, UniProt P00591)

| SMILES | target | assay | quantity | result |
| --- | --- | --- | --- | --- |
| CS(=O)(=O)N[C@@H](CCC(N)=O)C(=O)N[C@@H](Cc1ccccc1)C(=O)N[C@@H](CCCNC(=N)N)C(=O)c1nccs1 | TMPRSS13 | cell-free assay | Ki | 0.355 µM |
| COc1cc2c(cc1OC)CN(CCc1ccc(NC(=O)c3cccc4c(=O)c5cccc(OC)c5[nH]c34)cc1)CC2 | CHRM2 | cell-free assay | Ki | 0.466 µM |
| C[C@H](CCCOS(=O)(=O)O)[C@H]1CC[C@H]2[C@@H]3CC[C@H]4C[C@@H](O)CC[C@]4(C)[C@H]3CC[C@]12C | CHRM2 | cAMP, antagonist | IC50 | 9.05 µM |
| COc1c2c(cc3c1-c1c(cc4c(c1OC)OCO4)C[C@H](C)[C@H](C)C3)OCO2 | PNLIP | enzyme activity, inhibitor, fluorescence | IC50 | 8.65 µM |
| OB1OCc2cc(F)ccc21 | Carbapenem-hydrolyzing beta-lactamase KPC (KPC-2, Klebsiella pneumoniae, UniProt Q9F663) | enzyme activity, inhibitor | IC50 | 1.1 µM |
| [2H]c1c([2H])c([C@]2([2H])CCCN2C(=O)C(C)(C)Oc2ccc3cn[nH]c3c2)c([2H])c([2H])c1C([2H])([2H])[2H] | Receptor-interacting serine/threonine-protein kinase 1 (RIPK1, Homo sapiens, UniProt Q13546) | enzyme activity, inhibitor | IC50 | 0.0018 µM |
| C=CCc1ccc(O)c(-c2cc(CC=C)ccc2O)c1 | PNLIP | enzyme activity, inhibitor, fluorescence | IC50 | 3.24 µM |
| O=C1Nc2ccc3ncsc3c2/C1=C/c1cnc[nH]1 | Serine/threonine-protein kinase Nek7 (NEK7, Homo sapiens, UniProt Q8TDX7) | enzyme activity, inhibitor | IC50 | 11.9 µM |
| C[C@H](NC(=O)[C@H](CCC(N)=O)NC(=O)CCCCNC(=N)N)C(=O)N[C@@H](CCCNC(=N)N)C(=O)c1nc2ccccc2s1 | TMPRSS13 | cell-free assay | Ki | 0.033 µM |
